Tm and folding enthalpy data for 55 sequences are collected here from the array DNA melting data of Ke et al. (doi:10.1101/2024.01.08.574731).

Data set [1] in a line: melting temperature; fluorescence melt of hairpins on a sequencing array, two-state fit, raised by 9.35 °C to match UV melts. Conditions: sodium 0.088 M. The essentials: (§1)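 In 50 mM Na-HEPES pH 8.0 containing 25 mM NaCl, hairpins from the library on a sequenced MiSeq flow cell were imaged for Cy3 fluorescence at 2.5 °C steps up to 60 °C, with Cy3 and quencher oligos annealed. After normalisation to pre-quench Cy3 and to control constructs, two-state fits with bootstrapping gave melting temperature and folding enthalpy. Four replicates were combined by inverse-variance weighting, and fitted temperatures were shifted up by 9.35 °C to match UV melts.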

Data set [2] in a line: folding enthalpy; higher = less favourable; fluorescence melt of hairpins on a sequencing array, two-state fit. Conditions: sodium 0.088 M. Put shortly:
as §1

Turning to GAAGGGCGAAAGCCGTTC (((.(((....))).))), in data set [1], the Tm is 56.6 °C. For the same sequence, in data set [2], the folding enthalpy is -22.7 kcal/mol.
For the sequence GAGGCCCCGAAAGGGCTC (((..(((....)))))), the Tm in data set [1] is 50.7 °C. Besides, the folding enthalpy in data set [2] is -14.1 kcal/mol.
As for GTAATCCGAAAGGAATAC (((.(((....))).))), in data set [1], the Tm stood at 40.6 °C. Moreover, the folding enthalpy in data set [2] is -26.2 kcal/mol.
Regarding GATCACGGAAACGTGACC (.(((((....))))).), the Tm in data set [1] was 45.1 °C. The folding enthalpy in data set [2] is -14.7 kcal/mol.
In the case of GGAGTCGAAAGACAGTCC ((((((....)))..))), in data set [1], the Tm was determined as 31.5 °C. The folding enthalpy in data set [2] is -14.3 kcal/mol.
Turning to GAGTGCGAAAGCACGCTC ((((((....)))..))), the Tm in data set [1] was determined as 66.7 °C. The folding enthalpy in data set [2] was -10.9 kcal/mol.
As to GATCCGACTACGGATC ((((((....)))))), the Tm in data set [1] is 57.1 °C. For the same sequence, the folding enthalpy in data set [2] is -35.6 kcal/mol.
GATAAGGCGAAAGCCATC (((..(((....)))))): the Tm in data set [1] was found to be 29.6 °C. For the same sequence, in data set [2], the folding enthalpy was -9.19 kcal/mol.
For the sequence GAAGGAGGAAACTCCTCC (.(((((....))))).), the Tm in data set [1] turned out to be 40.9 °C. In addition, in data set [2], the folding enthalpy is -12.7 kcal/mol.
Taken in the same sequence, the figures for GTCCTACCGAAAGGTGAC (((..(((....)))))) were 32.5 °C and -11.1 kcal/mol.
Consider CGAAACGGAAACGTGTCG (((.(((....))).))), for which, in data set [1], the Tm was determined as 47.5 °C. Also, in data set [2], the folding enthalpy was -31.5 kcal/mol.
As for GGGCACCGAAAGGTCCCC (((.(((....))).))), the Tm in data set [1] worked out at 54.7 °C. For the same sequence, in data set [2], the folding enthalpy is -17.8 kcal/mol.
Consider GATTATGAAAATAATC ((((((....)))))), for which the Tm in data set [1] was 40.1 °C. In addition, the folding enthalpy in data set [2] is -29.5 kcal/mol.
On to GCGGTTATCCGC ((((....)))), for which the Tm in data set [1] was 59 °C. Further, the folding enthalpy in data set [2] is -30 kcal/mol.
Take GAAATTGAAAAATTTC ((((((....)))))): in data set [1], the Tm was determined as 40.3 °C. Moreover, the folding enthalpy in data set [2] is -23.6 kcal/mol.
Take GACAAGCCGAAAGGCGTC (((..(((....)))))): in data set [1], the Tm was found to be 42.3 °C. In addition, the folding enthalpy in data set [2] is -9.16 kcal/mol.
As to GCAAGCCGAAAGGCCTGC (((.(((....))).))), the Tm in data set [1] is 54 °C. In data set [2], the folding enthalpy is -23.3 kcal/mol.
Consider GTCAGCGAAAGCTCCGAC ((((((....)))..))), for which, in data set [1], the Tm stood at 28.9 °C. Further, in data set [2], the folding enthalpy is -13.5 kcal/mol.
For the sequence GTAGCCGAAAGGCGCTAC ((((((....)))..))), in data set [1], the Tm turned out to be 42.8 °C. Besides, the folding enthalpy in data set [2] was -9.33 kcal/mol.
Taken in the same sequence, the figures for GCCTAAGGAAACTCAGGC ((((.((....)).)))) were 35.6 °C and -31.3 kcal/mol.
Take GAATCGGGAAACTGGTTC (((.(.(....).).))): the Tm in data set [1] is 29.3 °C. Moreover, the folding enthalpy in data set [2] was -19.8 kcal/mol.
The corresponding values for GCGCTGCGAAAGCGACGC (((..((....))..))) are 63.7 °C and -26.8 kcal/mol.
Regarding GGCCCTGGAAACAGAGCC (((.(((....))).))), the Tm in data set [1] is 48.7 °C. The folding enthalpy in data set [2] was -41.2 kcal/mol.
Turning to GCGTGGGGAAACCCGCGC (((.(((....))).))), the Tm in data set [1] is 69 °C. Besides, the folding enthalpy in data set [2] was -44.8 kcal/mol.
As to GCTAGGCGAAAGCGAAGC (((..((....))..))), in data set [1], the Tm was determined as 35.3 °C. In addition, the folding enthalpy in data set [2] was -15.8 kcal/mol.
GAATAGGGAAACCTATCC (.(((((....))))).): the Tm in data set [1] is 26.4 °C. In addition, the folding enthalpy in data set [2] was -15.5 kcal/mol.
Take GCGTCGACGAAAGTCCGC (((..(((....)))))): the Tm in data set [1] turned out to be 49.7 °C. Moreover, the folding enthalpy in data set [2] is -22.2 kcal/mol.
The corresponding values for GAAGCTGGAAACAGCTTC (((((((....))))))) are 62.7 °C and -40.9 kcal/mol.
Consider GATCTATGCATAGATC ((((((....)))))), for which, in data set [1], the Tm amounted to 49.9 °C. Also, the folding enthalpy in data set [2] is -43.4 kcal/mol.
Regarding GTGAAGGGAAACCTCCAC (((.(((....))).))), in data set [1], the Tm is 38.5 °C. Also, the folding enthalpy in data set [2] is -19.9 kcal/mol.
For the sequence GGTACGGGAAACCACACC (((..((....))..))), in data set [1], the Tm came to 33 °C. In addition, in data set [2], the folding enthalpy is -16.2 kcal/mol.
With CGTCGCCGGAAACGGACG (((..(((....)))))), the Tm in data set [1] came out at 47.1 °C. For the same sequence, in data set [2], the folding enthalpy was -17.8 kcal/mol.
Taken in the same sequence, the figures for GTAGCTGGAAACAACTAC ((((.((....)).)))) were 35.9 °C and -27.2 kcal/mol.
On to GCATAAGGAAACTCATGC ((((.((....)).)))), for which, in data set [1], the Tm came out at 30.7 °C. Further, the folding enthalpy in data set [2] was -25.2 kcal/mol.
Taken in the same sequence, the figures for GAGCCCCGAAAGGGACTC (((.(((....))).))) were 58.6 °C and -35.2 kcal/mol.
For GATCGGGTAACCGATC ((((((....)))))), in data set [1], the Tm is 68.1 °C. The folding enthalpy in data set [2] was -36.6 kcal/mol.
For GGTGCCGGAAACGGCGTC (..((((....))))..), the Tm in data set [1] worked out at 42.2 °C. Further, the folding enthalpy in data set [2] was -9.71 kcal/mol.
The corresponding values for GTAGTTGGAAACGATTAC (((.(.(....).).))) are 30.9 °C and -13.7 kcal/mol.
Turning to GGCCCCGAAAGGGTTGCC ((((((....)))..))), the Tm in data set [1] worked out at 55.3 °C. Also, the folding enthalpy in data set [2] was -16.3 kcal/mol.
For GTGGGAGAAATCCCAC ((((((....)))))), the Tm in data set [1] is 58.8 °C. For the same sequence, in data set [2], the folding enthalpy is -28.3 kcal/mol.
Turning to GTGGTTGGAAACAACTGC (..((((....))))..), the Tm in data set [1] worked out at 43.4 °C. For the same sequence, the folding enthalpy in data set [2] is -17.6 kcal/mol.
Consider GATCCCGGATGGGATC ((((((....)))))), for which, in data set [1], the Tm worked out at 67.8 °C. The folding enthalpy in data set [2] is -28 kcal/mol.
For GCACGACGAAAGTCTGC (((.(((....)))))), the Tm in data set [1] worked out at 52.4 °C. In addition, the folding enthalpy in data set [2] is -20.8 kcal/mol.
Take GCCCCCGGAAACGGGAGC ((.((((....)))).)): the Tm in data set [1] came out at 54.2 °C. Moreover, in data set [2], the folding enthalpy is -25 kcal/mol.
In the case of GCACCAGGAAACTGATGC (((.(((....))).))), the Tm in data set [1] came out at 45 °C. Besides, the folding enthalpy in data set [2] is -28.6 kcal/mol.
For the sequence GACCCCGCGAAAGCGGTC (((..(((....)))))), in data set [1], the Tm stood at 28 °C. Besides, the folding enthalpy in data set [2] was -5.92 kcal/mol.
The corresponding values for GGGCTCGGAAACGGGCCC ((((.((....)).)))) are 66.9 °C and -43.6 kcal/mol.
Taken in the same sequence, the figures for GCGTTTCGAAAGAATCGC (((.(((....))).))) were 53.5 °C and -46 kcal/mol.
On to GCGCTGCGAAAGCGGGGC ((.(.((....)).).)), for which the Tm in data set [1] was found to be 67.8 °C. For the same sequence, the folding enthalpy in data set [2] is -28.8 kcal/mol.
On to GTGTGCGAAAGCATTCAC ((((((....)))..))), for which, in data set [1], the Tm came out at 38.3 °C. Moreover, the folding enthalpy in data set [2] is -15.8 kcal/mol.
The corresponding values for TGTTCGAAAGAACA (((((....))))) are 52.3 °C and -17.1 kcal/mol.
Regarding GGGTCGGGAAACCGGCTC (.(.(((....))).).), the Tm in data set [1] came to 47.9 °C. Moreover, the folding enthalpy in data set [2] was -21.1 kcal/mol.
On to GATCTGAGCCAGATC ((((((...)))))), for which the Tm in data set [1] came to 47 °C. Also, the folding enthalpy in data set [2] was -41.7 kcal/mol.
For GATGACGAAAGTCGCATC ((((((....)))..))), the Tm in data set [1] turned out to be 30.8 °C. Further, in data set [2], the folding enthalpy was -11.1 kcal/mol.
In the case of GATCAACTCATTGATC ((((((....)))))), the Tm in data set [1] is 44.6 °C. Also, the folding enthalpy in data set [2] is -33.8 kcal/mol.
